Assays:
dopamine D1 receptor = dopamine D1 receptor (Homo sapiens, UniProt P21728); assay: Dopamine D1 receptor radioligand binding; conditions: 10 μM, [3H] SCH-23390, human recombinant CHO cells
Method in brief: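 Human recombinant receptors expressed in CHO cells (D1, D2L) or CHO-K1 cells (D4.2) were used in radioligand binding assays with [3H]SCH-23390 (D1), [3H]spiperone (D2L) or [3H]dopamine (D4.2). The test compound or its metabolite was tested at a single concentration of 10 μM. Results are expressed as percent inhibition of specific binding.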

[1] = Quantitative whole body autoradiography; type: in vivo, rat; conditions: [3H] Ticagrelor 3 mg/kg
[2] = pregnant female rat (Day 18 of gestation), 5 min
[3] = pregnant female rat (Day 18 of gestation), 0.5 h
[4] = pregnant female rat (Day 18 of gestation), 2 h
[5] = pregnant female rat (Day 18 of gestation), 4 h

Chain of dopamine D1 receptor (P21728 whole entry): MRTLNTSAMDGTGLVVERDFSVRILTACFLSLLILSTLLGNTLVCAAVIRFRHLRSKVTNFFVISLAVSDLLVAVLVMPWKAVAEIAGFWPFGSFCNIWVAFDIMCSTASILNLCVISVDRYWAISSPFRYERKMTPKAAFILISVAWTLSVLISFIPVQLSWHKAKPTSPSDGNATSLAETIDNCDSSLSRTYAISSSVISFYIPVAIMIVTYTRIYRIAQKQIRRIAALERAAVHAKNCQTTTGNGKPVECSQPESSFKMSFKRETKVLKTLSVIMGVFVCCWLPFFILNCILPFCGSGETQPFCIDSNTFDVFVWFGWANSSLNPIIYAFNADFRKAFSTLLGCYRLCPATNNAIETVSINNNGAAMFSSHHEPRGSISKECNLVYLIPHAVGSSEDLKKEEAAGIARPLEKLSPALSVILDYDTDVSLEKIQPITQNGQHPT

CCCSc1nc(N[C@@H]2C[C@H]2c2ccc(F)c(F)c2)c2nnn([C@@H]3C[C@H](OCCO)[C@@H](O)[C@H]3O)c2n1 [Ticagrelor]
Inhibition of radioligand binding at the D1 receptor (dopamine D1 receptor): neither Ticagrelor nor metabolite caused inhibition | Adrenal gland radioactivity ([1]; male rat, 5 min): 11.35 μg equivalent/g | Adrenal gland radioactivity, fold of blood value ([1]; male rat, 5 min): 5.33 fold of blood value | Blood (LSC) radioactivity ([1]; male rat, 5 min): 2.131 μg equivalent/g | Brain radioactivity ([1]; male rat, 5 min): 0.05 μg equivalent/g | Brain radioactivity, fold of blood value ([1]; male rat, 5 min): 0.02 fold of blood value | Brown fat radioactivity ([1]; male rat, 5 min): 1.35 μg equivalent/g | Brown fat radioactivity, fold of blood value ([1]; male rat, 5 min): 0.63 fold of blood value | Eye radioactivity ([1]; male rat, 5 min): 0.50 μg equivalent/g | Eye radioactivity, fold of blood value ([1]; male rat, 5 min): 0.23 fold of blood value | Heart radioactivity ([1]; male rat, 5 min): 9.15 μg equivalent/g | Heart radioactivity, fold of blood value ([1]; male rat, 5 min): 4.29 fold of blood value | Kidney radioactivity ([1]; male rat, 5 min): 10.62 μg equivalent/g | Kidney radioactivity, fold of blood value ([1]; male rat, 5 min): 4.98 fold of blood value | Liver radioactivity ([1]; male rat, 5 min): 16.11 μg equivalent/g | Liver radioactivity, fold of blood value ([1]; male rat, 5 min): 7.56 fold of blood value | Lung radioactivity ([1]; male rat, 5 min): 7.31 μg equivalent/g | Lung radioactivity, fold of blood value ([1]; male rat, 5 min): 3.43 fold of blood value | Pancreas radioactivity ([1]; male rat, 5 min): 7.35 μg equivalent/g | Pancreas radioactivity, fold of blood value ([1]; male rat, 5 min): 3.45 fold of blood value | Pituitary gland radioactivity ([1]; male rat, 5 min): 8.03 μg equivalent/g | Pituitary gland radioactivity, fold of blood value ([1]; male rat, 5 min): 3.77 fold of blood value | Salivary gland radioactivity ([1]; male rat, 5 min): 3.66 μg equivalent/g | Salivary gland radioactivity, fold of blood value ([1]; male rat, 5 min): 1.72 fold of blood value | Skeletal muscle radioactivity ([1]; male rat, 5 min): 3.15 μg equivalent/g | Skeletal muscle radioactivity, fold of blood value ([1]; male rat, 5 min): 1.48 fold of blood value | Spinal cord radioactivity ([1]; male rat, 5 min): 0.05 μg equivalent/g | Spinal cord radioactivity, fold of blood value ([1]; male rat, 5 min): 0.02 fold of blood value | Spleen radioactivity ([1]; male rat, 5 min): 4.86 μg equivalent/g | Spleen radioactivity, fold of blood value ([1]; male rat, 5 min): 2.28 fold of blood value | Stomach wall radioactivity ([1]; male rat, 5 min): 7.11 μg equivalent/g | Stomach wall radioactivity, fold of blood value ([1]; male rat, 5 min): 3.34 fold of blood value | Thymus radioactivity ([1]; male rat, 5 min): 0.99 μg equivalent/g | Thymus radioactivity, fold of blood value ([1]; male rat, 5 min): 0.46 fold of blood value | Thyroid gland radioactivity ([1]; male rat, 5 min): 7.84 μg equivalent/g | Thyroid gland radioactivity, fold of blood value ([1]; male rat, 5 min): 3.68 fold of blood value | Adrenal gland radioactivity ([1]; male rat, 0.5 h): 5.26 μg equivalent/g | Adrenal gland radioactivity, fold of blood value ([1]; male rat, 0.5 h): 5.16 fold of blood value | Blood (LSC) radioactivity ([1]; male rat, 0.5 h): 1.02 μg equivalent/g | Brain radioactivity ([1]; male rat, 0.5 h): 0.04/0.04 μg equivalent/g | Brain radioactivity, fold of blood value ([1]; male rat, 0.5 h): 0.04/0.04 fold of blood value | Brown fat radioactivity ([1]; male rat, 0.5 h): 0.95 μg equivalent/g | Brown fat radioactivity, fold of blood value ([1]; male rat, 0.5 h): 0.93 fold of blood value | Eye radioactivity ([1]; male rat, 0.5 h): 0.04/0.04 μg equivalent/g | Eye radioactivity, fold of blood value ([1]; male rat, 0.5 h): 0.04/0.04 fold of blood value | Heart radioactivity ([1]; male rat, 0.5 h): 4.94 μg equivalent/g | Heart radioactivity, fold of blood value ([1]; male rat, 0.5 h): 4.84 fold of blood value | Kidney radioactivity ([1]; male rat, 0.5 h): 6.77 μg equivalent/g | Kidney radioactivity, fold of blood value ([1]; male rat, 0.5 h): 6.64 fold of blood value | Liver radioactivity ([1]; male rat, 0.5 h): 8.44 μg equivalent/g | Liver radioactivity, fold of blood value ([1]; male rat, 0.5 h): 8.27 fold of blood value | Lung radioactivity ([1]; male rat, 0.5 h): 3.90 μg equivalent/g | Lung radioactivity, fold of blood value ([1]; male rat, 0.5 h): 3.82 fold of blood value | Pancreas radioactivity ([1]; male rat, 0.5 h): 7.83 μg equivalent/g | Pancreas radioactivity, fold of blood value ([1]; male rat, 0.5 h): 7.68 fold of blood value | Pituitary gland radioactivity ([1]; male rat, 0.5 h): 7.03 μg equivalent/g | Pituitary gland radioactivity, fold of blood value ([1]; male rat, 0.5 h): 6.89 fold of blood value | Salivary gland radioactivity ([1]; male rat, 0.5 h): 5.57 μg equivalent/g | Salivary gland radioactivity, fold of blood value ([1]; male rat, 0.5 h): 5.46 fold of blood value | Skeletal muscle radioactivity ([1]; male rat, 0.5 h): 3.26 μg equivalent/g | Skeletal muscle radioactivity, fold of blood value ([1]; male rat, 0.5 h): 3.20 fold of blood value | Spinal cord radioactivity ([1]; male rat, 0.5 h): 0.04/0.04 μg equivalent/g | Spinal cord radioactivity, fold of blood value ([1]; male rat, 0.5 h): 0.04/0.04 fold of blood value | Spleen radioactivity ([1]; male rat, 0.5 h): 3.81 μg equivalent/g | Spleen radioactivity, fold of blood value ([1]; male rat, 0.5 h): 3.74 fold of blood value | Stomach wall radioactivity ([1]; male rat, 0.5 h): 7.17 μg equivalent/g | Stomach wall radioactivity, fold of blood value ([1]; male rat, 0.5 h): 7.03 fold of blood value | Thymus radioactivity ([1]; male rat, 0.5 h): 1.28 μg equivalent/g | Thymus radioactivity, fold of blood value ([1]; male rat, 0.5 h): 1.25 fold of blood value | Thyroid gland radioactivity ([1]; male rat, 0.5 h): 3.85 μg equivalent/g | Thyroid gland radioactivity, fold of blood value ([1]; male rat, 0.5 h): 3.77 fold of blood value | Adrenal gland radioactivity ([1]; male rat, 2 h): 1.19 μg equivalent/g | Adrenal gland radioactivity, fold of blood value ([1]; male rat, 2 h): 2.57 fold of blood value | Blood (LSC) radioactivity ([1]; male rat, 2 h): 0.463 μg equivalent/g | Brain radioactivity ([1]; male rat, 2 h): 0.02 μg equivalent/g | Brain radioactivity, fold of blood value ([1]; male rat, 2 h): 0.04 fold of blood value | Brown fat radioactivity ([1]; male rat, 2 h): 0.46 μg equivalent/g | Brown fat radioactivity, fold of blood value ([1]; male rat, 2 h): 0.99 fold of blood value | Eye radioactivity ([1]; male rat, 2 h): 0.01 μg equivalent/g | Eye radioactivity, fold of blood value ([1]; male rat, 2 h): 0.02 fold of blood value | Heart radioactivity ([1]; male rat, 2 h): 1.73 μg equivalent/g | Heart radioactivity, fold of blood value ([1]; male rat, 2 h): 3.74 fold of blood value | Kidney radioactivity ([1]; male rat, 2 h): 2.22 μg equivalent/g | Kidney radioactivity, fold of blood value ([1]; male rat, 2 h): 4.79 fold of blood value | Liver radioactivity ([1]; male rat, 2 h): 3.20 μg equivalent/g | Liver radioactivity, fold of blood value ([1]; male rat, 2 h): 6.97 fold of blood value | Lung radioactivity ([1]; male rat, 2 h): 2.09 μg equivalent/g | Lung radioactivity, fold of blood value ([1]; male rat, 2 h): 4.51 fold of blood value | Pancreas radioactivity ([1]; male rat, 2 h): 2.78 μg equivalent/g | Pancreas radioactivity, fold of blood value ([1]; male rat, 2 h): 6.00 fold of blood value | Pituitary gland radioactivity ([1]; male rat, 2 h): 1.84 μg equivalent/g | Pituitary gland radioactivity, fold of blood value ([1]; male rat, 2 h): 3.97 fold of blood value | Salivary gland radioactivity ([1]; male rat, 2 h): 2.14 μg equivalent/g | Salivary gland radioactivity, fold of blood value ([1]; male rat, 2 h): 4.62 fold of blood value | Skeletal muscle radioactivity ([1]; male rat, 2 h): 1.48 μg equivalent/g | Skeletal muscle radioactivity, fold of blood value ([1]; male rat, 2 h): 3.20 fold of blood value | Spinal cord radioactivity ([1]; male rat, 2 h): 0.02 μg equivalent/g | Spinal cord radioactivity, fold of blood value ([1]; male rat, 2 h): 0.04 fold of blood value | Spleen radioactivity ([1]; male rat, 2 h): 1.51 μg equivalent/g | Spleen radioactivity, fold of blood value ([1]; male rat, 2 h): 3.29 fold of blood value | Stomach wall radioactivity ([1]; male rat, 2 h): 2.31 μg equivalent/g | Stomach wall radioactivity, fold of blood value ([1]; male rat, 2 h): 4.99 fold of blood value | Thymus radioactivity ([1]; male rat, 2 h): 1.37 μg equivalent/g | Thymus radioactivity, fold of blood value ([1]; male rat, 2 h): 2.96 fold of blood value | Thyroid gland radioactivity ([1]; male rat, 2 h): 2.60 μg equivalent/g | Thyroid gland radioactivity, fold of blood value ([1]; male rat, 2 h): 5.62 fold of blood value | Adrenal gland radioactivity ([1]; male rat, 4 h): 0.81 μg equivalent/g | Adrenal gland radioactivity, fold of blood value ([1]; male rat, 4 h): 2.24 fold of blood value | Blood (LSC) radioactivity ([1]; male rat, 4 h): 0.361 μg equivalent/g | Brain radioactivity ([1]; male rat, 4 h): 0.02 μg equivalent/g | Brain radioactivity, fold of blood value ([1]; male rat, 4 h): 0.06 fold of blood value | Brown fat radioactivity ([1]; male rat, 4 h): 0.52 μg equivalent/g | Brown fat radioactivity, fold of blood value ([1]; male rat, 4 h): 1.44 fold of blood value | Eye radioactivity ([1]; male rat, 4 h): 0.14 μg equivalent/g | Eye radioactivity, fold of blood value ([1]; male rat, 4 h): 0.39 fold of blood value | Kidney radioactivity ([1]; male rat, 4 h): 1.74 μg equivalent/g | Kidney radioactivity, fold of blood value ([1]; male rat, 4 h): 4.87 fold of blood value | Liver radioactivity ([1]; male rat, 4 h): 2.42 μg equivalent/g | Liver radioactivity, fold of blood value ([1]; male rat, 4 h): 6.70 fold of blood value | Lung radioactivity ([1]; male rat, 4 h): 1.55 μg equivalent/g | Lung radioactivity, fold of blood value ([1]; male rat, 4 h): 4.29 fold of blood value | Pancreas radioactivity ([1]; male rat, 4 h): 2.08 μg equivalent/g | Pancreas radioactivity, fold of blood value ([1]; male rat, 4 h): 5.76 fold of blood value | Pituitary gland radioactivity ([1]; male rat, 4 h): 1.65 μg equivalent/g | Pituitary gland radioactivity, fold of blood value ([1]; male rat, 4 h): 4.57 fold of blood value | Salivary gland radioactivity ([1]; male rat, 4 h): 1.59 μg equivalent/g | Salivary gland radioactivity, fold of blood value ([1]; male rat, 4 h): 4.40 fold of blood value | Skeletal muscle radioactivity ([1]; male rat, 4 h): 1.16 μg equivalent/g | Skeletal muscle radioactivity, fold of blood value ([1]; male rat, 4 h): 3.21 fold of blood value | Spinal cord radioactivity ([1]; male rat, 4 h): 0.02 μg equivalent/g | Spinal cord radioactivity, fold of blood value ([1]; male rat, 4 h): 0.06 fold of blood value | Spleen radioactivity ([1]; male rat, 4 h): 0.82 μg equivalent/g | Spleen radioactivity, fold of blood value ([1]; male rat, 4 h): 2.27 fold of blood value | Stomach wall radioactivity ([1]; male rat, 4 h): 1.32 μg equivalent/g | Stomach wall radioactivity, fold of blood value ([1]; male rat, 4 h): 3.66 fold of blood value | Thymus radioactivity ([1]; male rat, 4 h): 1.33 μg equivalent/g | Thymus radioactivity, fold of blood value ([1]; male rat, 4 h): 3.68 fold of blood value | Thyroid gland radioactivity ([1]; male rat, 4 h): 1.19 μg equivalent/g | Thyroid gland radioactivity, fold of blood value ([1]; male rat, 4 h): 3.30 fold of blood value | Blood (LSC) radioactivity [1, 2]: 2.474 μg equivalent/g | Fetus radioactivity [1, 2]: 0.03 μg equivalent/g | Fetus radioactivity, fold of blood value [1, 2]: 0.01 fold of blood value | Placenta radioactivity [1, 2]: 6.42 μg equivalent/g | Placenta radioactivity, fold of blood value [1, 2]: 2.59 fold of blood value | Blood (LSC) radioactivity [1, 3]: 0.864 μg equivalent/g | Fetus radioactivity [1, 3]: 0.06 μg equivalent/g | Fetus radioactivity, fold of blood value [1, 3]: 0.07 fold of blood value | Placenta radioactivity [1, 3]: 2.86 μg equivalent/g | Placenta radioactivity, fold of blood value [1, 3]: 3.31 fold of blood value | Blood (LSC) radioactivity [1, 4]: 0.282 μg equivalent/g | Fetus radioactivity [1, 4]: 0.07 μg equivalent/g | Fetus radioactivity, fold of blood value [1, 4]: 0.25 fold of blood value | Placenta radioactivity [1, 4]: 1.02 μg equivalent/g | Placenta radioactivity, fold of blood value [1, 4]: 3.62 fold of blood value | Blood (LSC) radioactivity [1, 5]: 0.24 μg equivalent/g | Fetus radioactivity [1, 5]: 0.03 μg equivalent/g | Fetus radioactivity, fold of blood value [1, 5]: 0.13 fold of blood value | Placenta radioactivity [1, 5]: 0.39 μg equivalent/g | Placenta radioactivity, fold of blood value [1, 5]: 1.63 fold of blood value | Brain and spinal tissue penetration (QWBA conclusion) ([1]; rats): effectively excluded from the brain and spinal tissues by the blood brain barrier | Radioactivity levels in brain, spinal cord and fetus ([1]; rats): < 0.25 fold of blood levels
